In ChEMBL document CHEMBL1156136, “Hypoxia-activated prodrugs: substituent effects on the properties of nitro seco-1,2,9,9a-tetrahydrocyclopropa[c]benz[e]indol-4-one (nitroCBI) prodrugs of DNA minor groove alkylating agents” (J Med Chem, 2009):

Columns and labels:
[1] = test system: HT-29; test: Cytotoxicity against human HT-29 cells in hypoxic condition after 4 hrs by sulforhodamine B assay; format: functional, cell-based; settings: HT-29, 4 h
How it was run: (§1)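 Log-phase monolayers exposed to drug for 4 h under aerobic (20% O2) or anoxic (<20 ppm O2) conditions, then sulforhodamine B staining 5 days later. IC50 interpolated as concentration lowering cell density to 50% of same-plate controls. HCR = IC50(oxic)/IC50(hypoxic), mean of intraexperiment ratios. A549 P450R line is a stable transfectant with 9-fold higher cytochrome c reduction rate than parent.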

[2] = test system: SK-OV-3; test: Hypoxic cytotoxicity ratio, IC50 for human SKOV3 cells in oxic condition to IC50 for human SKOV3 cells in hypoxic condition; format: functional; how it was run: as §1
[3] = test system: HT-29; test: Cytotoxicity against human HT-29 cells in oxic condition after 4 hrs by sulforhodamine B assay; format: functional, cell-based; settings: HT-29, 4 h; how it was run: as §1
[4] = test system: SK-OV-3; test: Cytotoxicity against human SKOV3 cells in hypoxic condition after 4 hrs by sulforhodamine B assay; format: functional, cell-based; settings: SK-OV-3, 4 h; how it was run: as §1
[5] = test system: SK-OV-3; test: Cytotoxicity against human SKOV3 cells in oxic condition after 4 hrs by sulforhodamine B assay; format: functional, cell-based; settings: SK-OV-3, 4 h; how it was run: as §1
[6] = test system: HT-29; test: Hypoxic cytotoxicity ratio, IC50 for human HT-29 cells in oxic condition to IC50 for human HT-29 cells in hypoxic condition; format: functional; how it was run: as §1

Structure (SMILES)	IC50 [1] [nM]	Ratio IC50 [2]	IC50 [3] [nM]	IC50 [4] [nM]	IC50 [5] [nM]	Ratio IC50 [6]
CN(C)CCOc1ccc2[nH]c(C(=O)N3CC(CCl)c4c3cc([N+](=O)[O-])c3cc(S(C)(=O)=O)ccc43)cc2c1 (centres undefined)	0.27	11	970	0.12	1300	4
CN(C)CCOc1ccc2[nH]c(C(=O)N3CC(CCl)c4c3cc([N+](=O)[O-])c3ccc(C(N)=O)cc43)cc2c1 (centres undefined)		34	2800		3400	22
CN(C)CCOc1ccc2[nH]c(C(=O)N3CC(CCl)c4c3cc(N)c3cc(C(N)=O)ccc43)cc2c1 (centres undefined)	48	1	61000	13	13000	1.4
COC(=O)c1ccc2c3c(cc([N+](=O)[O-])c2c1)N(C(=O)c1cc2cc(OCCN(C)C)ccc2[nH]1)CC3CCl (centres undefined)		1.9	320		440	1.2
COc1cc2cc(C(=O)N3CC(CCl)c4c3cc([N+](=O)[O-])c3cc(C(N)=O)ccc43)[nH]c2c(OC)c1OC (centres undefined)	3.6	6.1	7900	1.6	5800	2.8
COc1cc2cc(C(=O)N3CC(CCl)c4c3cc([N+](=O)[O-])c3ccc(S(N)(=O)=O)cc43)[nH]c2c(OC)c1OC (centres undefined)	14	2.6	24000	4.9	12000	1.9
COC(=O)c1ccc2c([N+](=O)[O-])cc3c(c2c1)C(CCl)CN3C(=O)c1cc2cc(OCCN(C)C)ccc2[nH]1 (centres undefined)		2.4	550		520	1.6
COc1cc2cc(C(=O)N3CC(CCl)c4c3cc([N+](=O)[O-])c3cc(S(N)(=O)=O)ccc43)[nH]c2c(OC)c1OC (centres undefined)	12	10	43000	3.7	37000	3.6
CN(C)CCOc1ccc2[nH]c(C(=O)N3CC(CCl)c4c3cc([N+](=O)[O-])c3c(S(N)(=O)=O)cccc43)cc2c1 (centres undefined)	1200	4.6	2700	800	3700	2.3
CN(C)CCOc1ccc2[nH]c(C(=O)N3CC(CCl)c4c3cc([N+](=O)[O-])c3ccccc43)cc2c1 (centres undefined)	0.48		470	0.87	1400	
CN(C)CCOc1ccc2[nH]c(C(=O)N3CC(CCl)c4c3cc([N+](=O)[O-])c3c([N+](=O)[O-])cccc43)cc2c1 (centres undefined)	1.3	2.9	2800	1.4	4100	2.2
CN(C)CCOc1ccc2[nH]c(C(=O)N3CC(CCl)c4c3cc(N)c3ccccc43)cc2c1 (centres undefined)	3.5	0.97	5000	6.6	6800	1.3
COc1cc2cc(C(=O)N3CC(CCl)c4c3cc(N)c3ccccc43)[nH]c2c(OC)c1OC (centres undefined)	2.5	1	860	1.7	1300	0.76
CN(C)CCOc1ccc2[nH]c(C(=O)N3CC(CCl)c4c3cc([N+](=O)[O-])c3ccc(C#N)cc43)cc2c1 (centres undefined)	1200	1.5	1400	880	1200	1.4
COC(=O)c1ccc2c3c(cc(N)c2c1)N(C(=O)c1cc2cc(OCCN(C)C)ccc2[nH]1)CC3CCl (centres undefined)	5.7	0.91	8600	8.3	7700	1.7
CN(C)CCOc1ccc2[nH]c(C(=O)N3CC(CCl)c4c3cc([N+](=O)[O-])c3cc(C#N)ccc43)cc2c1 (centres undefined)	0.43		700	0.19	810	
COc1cc2cc(C(=O)N3CC(CCl)c4c3cc(N)c3cc(C#N)ccc43)[nH]c2c(OC)c1OC (centres undefined)	11	1.3	15000	9	10000	1.9
COc1cc2cc(C(=O)N3CC(CCl)c4c3cc(N)c3cc(S(N)(=O)=O)ccc43)[nH]c2c(OC)c1OC (centres undefined)	91	1.3	86000	33	41000	1.1
COc1cc2cc(C(=O)N3CC(CCl)c4c3cc([N+](=O)[O-])c3cc(C(C)=O)ccc43)[nH]c2c(OC)c1OC (centres undefined)	0.93	19	4100	0.44	5100	5.2
COc1cc2cc(C(=O)N3CC(CCl)c4c3cc(N)c3cc(C(N)=O)ccc43)[nH]c2c(OC)c1OC (centres undefined)	28	1.2	59000	27	34000	2.3
CC(=O)c1ccc2c3c(cc(N)c2c1)N(C(=O)c1cc2cc(OCCN(C)C)ccc2[nH]1)CC3CCl (centres undefined)	5.6	1.4	7600	8.2	11000	1.5
COc1cc2cc(C(=O)N3CC(CCl)c4c3cc([N+](=O)[O-])c3cc([N+](=O)[O-])ccc43)[nH]c2c(OC)c1OC (centres undefined)	1300	70	14000	240	16000	12
COc1cc2cc(C(=O)N3CC(CCl)c4c3cc([N+](=O)[O-])c3c(C(C)=O)cccc43)[nH]c2c(OC)c1OC (centres undefined)	0.33	3.4	680	0.14	500	2
CC(=O)c1ccc2c3c(cc([N+](=O)[O-])c2c1)N(C(=O)c1cc2cc(OCCN(C)C)ccc2[nH]1)CC3CCl (centres undefined)		4	170		640	1.5
CN(C)CCOc1ccc2[nH]c(C(=O)N3CC(CCl)c4c3cc([N+](=O)[O-])c3ccc(S(C)(=O)=O)cc43)cc2c1 (centres undefined)		2.7	980		1900	1.2
CC(=O)c1ccc2c([N+](=O)[O-])cc3c(c2c1)C(CCl)CN3C(=O)c1cc2cc(OCCN(C)C)ccc2[nH]1 (centres undefined)		1.3	150		200	1.1
CN(C)CCOc1ccc2[nH]c(C(=O)N3CC(CCl)c4c3cc([N+](=O)[O-])c3cccc([N+](=O)[O-])c43)cc2c1 (centres undefined)		1.5	1400		1200	1.3
COc1cc2cc(C(=O)N3CC(CCl)c4c3cc([N+](=O)[O-])c3c([N+](=O)[O-])cccc43)[nH]c2c(OC)c1OC (centres undefined)	> 20		> 20000	> 20	> 20000	
CN(C)CCOc1ccc2[nH]c(C(=O)N3CC(CCl)c4c3cc([N+](=O)[O-])c3ccc(S(N)(=O)=O)cc43)cc2c1 (centres undefined)		21	9000		4900	26
CN(C)CCOc1ccc2[nH]c(C(=O)N3CC(CCl)c4c3cc([N+](=O)[O-])c3cc(C(N)=O)ccc43)cc2c1 (centres undefined)			4100		3900	
